Measured values reported in PMC10552104 (ACS Omega, 2023).

Tests used:
Format in all cases: cell-based
[1] = system: DU145 prostate cancer cell line; assay: MTT cytotoxicity assay, DU145; conditions: Homo sapiens, DU-145, 24 h, read-out: IC50 DU145
Outline: (§1)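 IC50 values in μM, reported as mean ± S.D. from the table footnote; the same footnote covers the three cancer lines and the normal CHO–K1 line. The full series of test compounds was screened on each line.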

[2] = system: B16 melanoma cancer cell line; assay: MTT cytotoxicity assay, B16; conditions: Mus musculus, B16, 24 h, read-out: IC50 B16
Outline: as §1

[3] = system: HepG2 hepatocellular carcinoma cells; assay: MTT cytotoxicity assay, HepG2; conditions: Homo sapiens, HepG2, 24 h, read-out: IC50 HepG2
Outline: as §1

## c1ccc(C(c2c[nH]c3ccccc23)c2c[nH]c3ccccc23)cc1 [1a, 3,3′-(Phenylmethylene)bis(1H-indole)]
[1]
  IC50: 5.24 ± 0.67 µM
[2]
  IC50: 9.88 ± 1.19 µM
[3]
  IC50: 4.62 ± 0.03 µM

## COc1ccc2[nH]cc(C(c3ccc(C)cc3)c3c[nH]c4ccc(OC)cc34)c2c1 [1c, 3,3′-(p-Tolylmethylene)bis(5-methoxy-1H-indole)]
[1]
  IC50: 2.02 ± 0.74 µM
[2]
  IC50: 36 ± 1.09 µM
[3]
  IC50: 5.47 ± 0.56 µM

## COc1ccc(C(c2c[nH]c3ccc(C#N)cc23)c2c[nH]c3ccc(C#N)cc23)cc1 [1g, 3,3′-((4-Methoxyphenyl)methylene)bis(1H-indole-5-carbonitrile)]
[1]
  IC50: 8.13 ± 0.77 µM
[2]
  IC50: 9.82 ± 0.52 µM
[3]
  IC50: 6.33 ± 1.8 µM

## COc1ccc(C(c2c(-c3ccccc3)[nH]c3ccccc23)c2c(-c3ccccc3)[nH]c3ccccc23)cc1OC [1i, 3,3′-((3,4-Dimethoxyphenyl)methylene)bis(2-phenyl-1H-indole)]
[1]
  IC50: 10.3 ± 0.87 µM
[2]
  IC50: 15.9 ± 0.25 µM
[3]
  IC50: 7.43 ± 1.6 µM

## O=[N+]([O-])c1ccc(C(c2c[nH]c3ccccc23)c2c[nH]c3ccccc23)cc1 [1k, 3,3′((4-Nitrophenyl)methylene)bis(1H-indole)]
[1]
  IC50: 1.09 ± 0.92 µM
[2]
  IC50: 29.2 ± 2.38 µM
[3]
  IC50: 5.28 ± 0.24 µM

## c1ccc2c(C(c3c[nH]c4ccccc34)c3c[nH]c4ccccc34)cccc2c1 [1m, 3,3′-(Naphthalen-1-ylmethylene)bis(1H-indole)]
[1]
  IC50: 8.18 ± 0.74 µM
[2]
  IC50: 9.49 ± 1.97 µM
[3]
  IC50: 7.54 ± 1.19 µM

## c1ccc2c(C(c3c[nH]c4ccccc34)c3c[nH]c4ccccc34)c3ccccc3cc2c1 [1n, 3,3′-(Anthracen-9-ylmethylene)bis(1H-indole)]
[1]
  IC50: 6.87 ± 1.06 µM
[2]
  IC50: 13.6 ± 0.92 µM
[3]
  IC50: 11.9 ± 0.1 µM

## c1coc(C(c2c[nH]c3ccccc23)c2c[nH]c3ccccc23)c1 [1o, 3,3′-(Furan-2-ylmethylene)bis(1H-indole)]
[1]
  IC50: 60.8 ± 1.24 µM
[2]
  IC50: 16.1 ± 0.79 µM
[3]
  IC50: 5.87 ± 0.3 µM

## Brc1ccc2[nH]cc(C(c3ccco3)c3c[nH]c4ccc(Br)cc34)c2c1 [1p, 3,3′-(Furan-2-ylmethylene)bis(5-bromo-1H-indole)]
[1]
  IC50: 19.4 ± 0.88 µM
[2]
  IC50: 19.7 ± 0.87 µM
[3]
  IC50: 11.4 ± 1.37 µM

## c1ccc(-c2[nH]c3ccccc3c2C(c2ccco2)c2c(-c3ccccc3)[nH]c3ccccc23)cc1 [1q, 3,3′-(Furan-2-ylmethylene)bis(2-phenyl-1H-indole)]
[1]
  IC50: 39.5 ± 1.02 µM
[2]
  IC50: 23.5 ± 7 µM
[3]
  IC50: 5 ± 0.01 µM

## Cc1[nH]c2ccccc2c1C(c1cccs1)c1c(C)[nH]c2ccccc12 [1r, 3,3′-(Thiophen-2-ylmethylene)bis(2-methyl-1H-indole)]
[1]
  IC50: 21.2 ± 2.01 µM
[2]
  IC50: 15.7 ± 2.1 µM
[3]
  IC50: 5.82 ± 0.5 µM

## COc1cc(C(c2c[nH]c3ccccc23)c2c[nH]c3ccccc23)cc(OC)c1O [1s, 4-(Di(1H-indol-3-yl)methyl)-2,6-dimethoxyphenol]
[1]
  IC50: 22.6 ± 0.98 µM
[2]
  IC50: 7.02 ± 0.32 µM
[3]
  IC50: 7.01 ± 0.53 µM

## COc1ccc(C(c2c[nH]c3ccccc23)c2c[nH]c3ccccc23)cc1OC [1t, 3,3′-((3,4-Dimethoxyphenyl)methylene)bis(1H-indole)]
[1]
  IC50: 12.2 ± 0.96 µM
[2]
  IC50: 8.14 ± 1.45 µM
[3]
  IC50: 8.12 ± 0.87 µM

## COc1cccc2c1C(=O)c1c(O)c3c(c(O)c1C2=O)C[C@@](O)(C(=O)CO)C[C@@H]3O[C@H]1C[C@H](N)[C@H](O)[C@H](C)O1 [doxorubicin, reference compound]
[1]
  IC50: 0.7 ± 0.13 µM
[2]
  IC50: 0.8 ± 0.12 µM
[3]
  IC50: 0.6 ± 0.12 µM
